Assay: Thiol reactivity assay
Format: physicochemical
Details: room temperature, 1H NMR
Procedure, shortened: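 Dehydroamino-acid peptide (typically 0.010–0.015 mmol) in DMSO-d6 with 1,3,5-trimethoxybenzene as internal standard, treated with 2 equiv cysteamine added from a freshly prepared 0.5 M stock in DMSO-d6. 1H NMR spectra were recorded over time, and loss of starting peptide was quantified from diagnostic signals against the internal standard. Peptides unreactive at room temperature were heated stepwise to 60, 80 and 100 °C.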

C=C1CCOC1=O [α-methylene-γ-butyrolactone]
time to complete consumption of the electrophile by cysteamine: ≤ 5 min

Reference: paper PMC7077758 (The Journal of organic chemistry, 2019)
